In ChEMBL document CHEMBL1137716, “Novel modifications in the series of O-(2-phthalimidoethyl)-N-substituted thiocarbamates and their ring-opened congeners as non-nucleoside HIV-1 reverse transcriptase inhibitors” (Eur J Med Chem, 2009):
pEC50: −log10 of the molar value. Activity calls are given as the source filed them. No rule for the calls is given here.

Columns and labels:
[1] = Cytotoxicity against mock-infected human MT4 cells by MTT assay; type: cell-based
In short: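 Mock-infected MT-4 cells, tested in parallel with the antiviral assay; viability read by MTT method; CC50 is the concentration lowering viability by 50%; mean of three separate experiments, triplicate variation under 10%.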

[2] = system: Human immunodeficiency virus 1; experiment: Antiviral activity against wild type HIV1 3B in human MT4 cells assessed as protection against viral induced cytopathogenicity by MTT assay; type: functional, organism-based; conditions: Human immunodeficiency virus 1, 3B
In short: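 MT-4 cells infected with HIV-1; 50% protection from virus-induced cytopathogenicity read by MTT method; EC50 in micromolar; mean of three separate experiments, triplicate samples varying under 10%.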

[3] = Selectivity index, ratio of CC50 for human MT4 cells to EC50 for HIV1 3B; type: toxicity, cell-based; conditions: read-out: Ratio CC50/EC50
In short: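 Ratio of CC50 in mock-infected MT-4 cells to EC50 for protection from HIV-1 cytopathogenicity, both read by MTT method.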

[4] = system: Human immunodeficiency virus 1; experiment: Antiviral activity against HIV1 3B Y181C/K103N double mutant in human MT4 cells assessed as protection against viral induced cytopathogenicity by MTT assay; type: functional, organism-based
In short: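 MT-4 cells infected with HIV-1 carrying the NNRTI-resistance mutation were assayed for protection from virus-induced cytopathogenicity, read out as cell viability by MTT. EC50 is the compound concentration giving 50% protection. Values are means of three separate experiments, with variation among triplicate samples under 10%. Efavirenz served as the reference.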

| Structure (SMILES) | CC50 [1] | pEC50 [2] | selectivity ratio [3] | Activity [4] |
| --- | --- | --- | --- | --- |
| CC(=O)c1ccc(NC(=S)OCCN2C(=O)c3ccc(C)cc3C2=O)cc1 | > 100 µM | 7.15 | > 1430 | inactive |
| O=C1c2ccccc2C(=O)N1CCOC(=S)Nc1ccc(Br)cc1 | – | 7.52 | – | – |
| O=C1c2ccccc2C(=O)N1CCOC(=S)Nc1c(Cl)cc(Cl)cc1Cl | > 100 µM | 5.00 | > 10 | inactive |
| Cc1ccc(NC(=S)OCCN2C(=O)c3ccccc3C2=O)cc1Cl | > 100 µM | 6.10 | > 125 | inactive |
| Cc1cc(C)cc(NC(=S)OCCN2C(=O)c3ccccc3C2=O)c1 | > 100 µM | 5.40 | > 25 | – |
| O=C1c2ccccc2C(=O)N1CCOC(=S)Nc1ccccc1 | – | 5.92 | – | – |
| O=C1c2ccccc2C(=O)N1CCOC(=S)Nc1cc(Cl)ccc1Cl | > 100 µM | 4.38 | > 2.4 | – |
| Cc1ccc(NC(=S)OCCNC(=O)c2ccccc2C(=O)O)cc1Cl | > 100 µM | 5.37 | > 23.2 | – |
| O=C1c2ccccc2C(=O)N1CCOC(=S)NC1CCCC1 | > 100 µM | 4.96 | > 9.1 | – |
| O=C1c2ccccc2C(=O)N1CCOC(=S)NC1CCCCCCC1 | > 100 µM | 6.22 | > 167 | – |
| O=C1c2ccccc2C(=O)N1CCOC(=S)Nc1ccc(Cl)cc1 | – | 7.40 | – | – |
| C[C@@H](COC(=S)Nc1ccc(Cl)cc1)NC(=O)c1ccccc1C(=O)O | > 100 µM | 5.64 | > 43.5 | inactive |
| O=C1c2ccccc2C(=O)N1CCOC(=S)Nc1c(F)cccc1F | > 100 µM | 5.15 | > 14.3 | inactive |
| COc1ccc(C)cc1NC(=S)OCCNC(=O)c1ccccc1C(=O)O | > 100 µM | 4.06 | > 1.1 | – |
| CC(=O)c1ccc(NC(=S)OCCN2C(=O)c3ccccc3C2=O)cc1 | – | 6.85 | – | – |
| O=C(O)c1ccccc1C(=O)NCCOC(=S)Nc1cc(F)ccc1F | > 100 µM | 4.29 | > 2 | inactive |
| Cc1cc(Br)cc(C)c1NC(=S)OCCN1C(=O)c2ccccc2C1=O | > 100 µM | 5.05 | > 11.1 | inactive |
| Cc1cc(Br)ccc1NC(=S)OCCN1C(=O)c2ccccc2C1=O | > 100 µM | 4.72 | > 5.3 | – |
| Cc1ccc(NC(=S)OCCN2C(=O)c3ccccc3C2=O)c(C)c1 | > 100 µM | 5.22 | > 16.7 | – |
| Cc1cc(Cl)ccc1NC(=S)OCCN1C(=O)c2ccccc2C1=O | > 100 µM | 4.57 | > 3.7 | – |
| O=C1c2ccccc2C(=O)N1CCOC(=S)NCc1ccco1 | > 100 µM | < 4.00 | – | inactive |
| O=C1c2ccccc2C(=O)N1CCOC(=S)Nc1ccc([N+](=O)[O-])cc1Cl | > 100 µM | < 4.00 | – | – |

| Structure (SMILES) | CC50 [1] | pEC50 [2] | selectivity ratio [3] | Activity [4] |
| --- | --- | --- | --- | --- |
| Cc1ccc(NC(=S)OC[C@H](C)NC(=O)c2ccccc2C(=O)O)cc1 | > 100 µM | 4.86 | > 7.2 | inactive |
| Cc1ccc2c(c1)C(=O)N(CCOC(=S)NC1CCCCC1)C2=O | > 100 µM | 6.52 | > 333 | inactive |
| O=C(O)c1ccccc1C(=O)NCCOC(=S)Nc1ccc(F)cc1F | > 100 µM | 5.42 | > 26.3 | inactive |
| O=C1c2ccccc2C(=O)N1CCOC(=S)NC1CC1 | > 100 µM | < 4.00 | – | – |
| O=C1c2ccccc2C(=O)N1CCOC(=S)Nc1ccc(F)cc1F | > 100 µM | 6.30 | > 200 | inactive |
| O=C(O)c1ccccc1C(=O)NCCOC(=S)Nc1cc(F)cc(F)c1 | > 100 µM | 4.21 | > 1.6 | inactive |
| CC(C)(C)c1ccc2c(c1)C(=O)N(CCOC(=S)Nc1ccc(Cl)cc1)C2=O | 55 µM | 5.92 | 45.8 | inactive |
| O=C1c2ccccc2C(=O)N1CCOC(=S)Nc1cccc(Cl)c1Cl | > 100 µM | 4.52 | > 3.3 | – |
| O=C(O)c1ccccc1C(=O)NCCOC(=S)Nc1c(F)c(F)cc(F)c1F | > 100 µM | 4.15 | > 1.4 | inactive |
| O=C1c2ccccc2C(=O)N1CCOC(=S)Nc1c(F)c(F)cc(F)c1F | > 100 µM | 5.00 | > 10 | inactive |
| O=C1c2ccccc2C(=O)N1CCOC(=S)Nc1ccc(Cl)c(Cl)c1 | > 100 µM | 6.70 | > 500 | inactive |
| Cc1ccc(Cl)cc1NC(=S)OCCN1C(=O)c2ccccc2C1=O | > 100 µM | < 4.00 | – | – |
| O=C1c2ccccc2C(=O)N1CCOC(=S)Nc1ccc(Cl)cc1Cl | > 100 µM | < 4.00 | – | – |
| COc1ccc(Cl)cc1NC(=S)OCCN1C(=O)c2ccccc2C1=O | > 100 µM | 4.32 | > 2.1 | – |
| COc1ccc(CCNC(=S)OCCN2C(=O)c3ccccc3C2=O)cc1OC | > 100 µM | 5.10 | > 12.5 | inactive |
| O=C1c2ccccc2C(=O)N1CCOC(=S)Nc1cc(Cl)cc(Cl)c1 | > 100 µM | 4.92 | > 8 | – |
| CC(COC(=S)Nc1ccc(Cl)cc1)N1C(=O)c2ccccc2C1=O (racemic) | – | 7.30 | – | – |
| CC(C)(C)CC(C)(C)NC(=S)OCCN1C(=O)c2ccccc2C1=O | > 100 µM | 4.22 | > 1.7 | inactive |
| O=C1c2ccccc2C(=O)N1CCOC(=S)Nc1c(F)cc(F)cc1F | > 100 µM | 5.70 | > 50 | inactive |
| O=C1c2ccccc2C(=O)N1CCOC(=S)Nc1ccc(I)cc1 | – | 7.70 | – | – |
| N#Cc1ccc(NC(=S)OCCN2C(=O)c3ccccc3C2=O)cc1 | – | 7.15 | – | – |
| O=C1c2ccccc2C(=O)N1CCOC(=S)Nc1ccc(Cl)c(Cl)c1Cl | > 100 µM | 4.96 | > 9.1 | inactive |

| Structure (SMILES) | CC50 [1] | pEC50 [2] | selectivity ratio [3] | Activity [4] |
| --- | --- | --- | --- | --- |
| O=C1c2ccccc2C(=O)N1CCOC(=S)NCc1ccccc1 | > 100 µM | 4.59 | > 3.8 | – |
| C[C@@H](COC(=S)Nc1ccc(Cl)cc1)N1C(=O)c2ccccc2C1=O | 84 µM | 6.70 | 420 | inactive |
| Cc1ccc(NC(=S)OCCN2C(=O)c3ccc(C)cc3C2=O)cc1 | 69 µM | 7.70 | 3450 | inactive |
| O=C1c2ccccc2C(=O)N1CCOC(=S)Nc1ccc(F)cc1 | – | 7.00 | – | – |
| O=C1c2ccccc2C(=O)N1CCOC(=S)Nc1cc(F)ccc1F | > 100 µM | 5.10 | > 12.5 | inactive |
| Cc1ccc(NC(=S)OC[C@@H](C)NC(=O)c2ccccc2C(=O)O)cc1 | > 100 µM | 5.64 | > 43.5 | inactive |
| COc1ccc(NC(=S)OCCN2C(=O)c3ccccc3C2=O)cc1OC | > 100 µM | 5.46 | > 28.6 | inactive |
| O=C1c2ccccc2C(=O)N1CCOC(=S)Nc1c(Cl)cccc1Cl | > 100 µM | 4.68 | > 4.8 | – |
| CCc1ccc(NC(=S)OCCN2C(=O)c3ccccc3C2=O)cc1 | – | 7.10 | – | – |
| O=C1c2ccccc2C(=O)N1CCOC(=S)Nc1ccc(Cl)c(C(F)(F)F)c1 | 84 µM | 5.10 | 10.5 | – |
| Cc1ccc(NC(=S)OCCNC(=O)c2ccccc2C(=O)O)c(C)c1 | > 100 µM | 4.28 | > 1.9 | – |
| O=C1c2ccccc2C(=O)N1CCOC(=S)Nc1cc(F)cc(F)c1 | > 100 µM | 5.05 | > 11.1 | inactive |
| Cc1ccc(NC(=S)OCCN2C(=O)c3ccccc3C2=O)cc1 | – | 7.70 | – | – |
| COc1ccc(CCNC(=S)OCCNC(=O)c2ccccc2C(=O)O)cc1OC | 100 µM | 4.20 | 1.6 | inactive |
| Cc1ccc2c(c1)C(=O)N(CCOC(=S)Nc1ccc(Cl)cc1)C2=O | – | 7.60 | – | – |
| Cc1cccc(Cl)c1NC(=S)OCCN1C(=O)c2ccccc2C1=O | > 100 µM | 4.64 | > 4.3 | – |
| C=CCNC(=S)OCCN1C(=O)c2ccccc2C1=O | > 100 µM | < 4.00 | – | – |
| Cc1cccc(C)c1NC(=S)OCCN1C(=O)c2ccccc2C1=O | > 100 µM | 4.12 | > 1.3 | – |
| Cc1ccc(Cl)cc1NC(=S)OCCNC(=O)c1ccccc1C(=O)O | > 100 µM | 4.52 | > 3.3 | – |
| COc1ccc(NC(=S)OCCNC(=O)c2ccccc2C(=O)O)cc1OC | > 100 µM | 4.80 | > 6.2 | – |
| COc1ccc(NC(=S)OCCN2C(=O)c3ccccc3C2=O)cc1 | – | 7.52 | – | – |
